Columns and labels:
HEp-2 [1] = experiment: Growth inhibition of human Hep2 cells at 100 uM after 48 hrs by sulforhodamine B assay; assay type: functional; settings: HEp-2, 48 h, read-out: GI
Summary of the method: (§1)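 Cells kept in RPMI-1640 with 10% FBS, penicillin and streptomycin; trypan blue viability check beforehand. Seeded at 1 × 10^4 cells/well, 24 h at 37 °C, 5% CO2, then treated in quadruplicate for 48 h. Compounds diluted in medium with 50 µg/ml gentamycin; single test level 100 µM. TCA fixation at 4 °C for 1 h, SRB stain, Tris pH 10.5 solubilization, OD 540 nm. IC50 taken as the mean from dose-response curves.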

A549 [2] = experiment: Growth inhibition of human A549 cells at 100 uM after 48 hrs by sulforhodamine B assay; assay type: functional; settings: A549, 48 h, read-out: GI; summary of the method: as §1
IMR-32 [3] = experiment: Growth inhibition of human IMR32 cells after 48 hrs by sulforhodamine B assay; assay type: functional, cell-based; settings: IMR-32, 48 h; summary of the method: as §1
COLO 205 [4] = experiment: Growth inhibition of human COLO205 cells at 100 uM after 48 hrs by sulforhodamine B assay; assay type: functional; settings: COLO 205, 48 h, read-out: GI; summary of the method: as §1
A549 [5] = experiment: Growth inhibition of human A549 cells after 48 hrs by sulforhodamine B assay; assay type: functional, cell-based; settings: A549, 48 h; summary of the method: as §1
PC-3 [6] = experiment: Growth inhibition of human PC3 cells after 48 hrs by sulforhodamine B assay; assay type: functional, cell-based; settings: PC-3, 48 h; summary of the method: as §1
IMR-32 [7] = experiment: Growth inhibition of human IMR32 cells at 100 uM after 48 hrs by sulforhodamine B assay; assay type: functional; settings: IMR-32, 48 h, read-out: GI; summary of the method: as §1
HEp-2 [8] = experiment: Growth inhibition of human Hep2 cells after 48 hrs by sulforhodamine B assay; assay type: functional, cell-based; settings: HEp-2, 48 h; summary of the method: as §1
OVCAR-5 (human) [9] = experiment: Growth inhibition of human OVCAR-5 cells at 100 uM after 48 hrs by sulforhodamine B assay; settings: OVCAR-5, 48 h, read-out: GI
COLO 205 [10] = experiment: Growth inhibition of human COLO205 cells after 48 hrs by sulforhodamine B assay; assay type: functional, cell-based; settings: COLO 205, 48 h; summary of the method: as §1
OVCAR-5 (human) [11] = experiment: Growth inhibition of human OVCAR-5 cells after 48 hrs by sulforhodamine B assay; settings: OVCAR-5, 48 h
PC-3 [12] = experiment: Growth inhibition of human PC3 cells at 100 uM after 48 hrs by sulforhodamine B assay; assay type: functional; settings: PC-3, 48 h, read-out: GI; summary of the method: as §1
PC-3 [13] = experiment: Growth inhibition of human PC3 cells at 20 uM after 48 hrs by sulforhodamine B assay; assay type: functional; settings: PC-3, 48 h, read-out: GI
Summary of the method: (§2)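 Cells kept in RPMI-1640 with 10% FBS, penicillin and streptomycin; viability checked by trypan blue before use. Seeded at 1 × 10^4 cells/well, 24 h at 37 °C in 5% CO2, then compound (diluted in medium with gentamycin) added in quadruplicate for 48 h. Cells fixed with cold 50% TCA at 4 °C for 1 h, stained with 0.4% SRB, dye dissolved in 10 mM Tris pH 10.5, OD read at 540 nm.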

OVCAR-3 = experiment: Growth inhibition of human OVCAR-3 cells at 20 uM after 48 hrs by sulforhodamine B assay; assay type: functional; settings: OVCAR-3, 48 h, read-out: GI; summary of the method: as §2
COLO 205 [14] = experiment: Growth inhibition of human COLO205 cells at 20 uM after 48 hrs by sulforhodamine B assay; assay type: functional; settings: COLO 205, 48 h, read-out: GI; summary of the method: as §2

O=c1c(C(=S)Nc2ccccc2)coc2cc(Cl)ccc12
inhibition of growth at 100 µM (HEp-2 [1]): 41% | inhibition of growth at 100 µM (A549 [2]): 66% | IC50 (IMR-32 [3]): 92.7 µM | inhibition of growth at 100 µM (COLO 205 [4]): 38% | IC50 (A549 [5]): 63.6 µM | IC50 (PC-3 [6]): 90.8 µM | inhibition of growth at 100 µM (IMR-32 [7]): 56% | IC50 (HEp-2 [8]): > 100 µM | inhibition of growth at 100 µM (OVCAR-5 (human) [9]): 47% | IC50 (COLO 205 [10]): > 100 µM | IC50 (OVCAR-5 (human) [11]): > 100 µM | inhibition of growth at 100 µM (PC-3 [12]): 55%

O=c1c(C(=S)Nc2ccccc2)coc2ccccc12
inhibition of growth at 100 µM (HEp-2 [1]): 32% | inhibition of growth at 100 µM (A549 [2]): 79% | IC50 (IMR-32 [3]): 95.8 µM | inhibition of growth at 100 µM (COLO 205 [4]): 71% | IC50 (A549 [5]): 52.8 µM | IC50 (PC-3 [6]): 60.6 µM | inhibition of growth at 100 µM (IMR-32 [7]): 53% | IC50 (HEp-2 [8]): > 100 µM | inhibition of growth at 100 µM (OVCAR-5 (human) [9]): 58% | IC50 (COLO 205 [10]): 72.6 µM | IC50 (OVCAR-5 (human) [11]): 86.4 µM | inhibition of growth at 100 µM (PC-3 [12]): 63%

Cc1ccc2occ(C3N=C(c4ccccc4)SS3)c(=O)c2c1 (stereo unspecified)
inhibition of growth at 100 µM (HEp-2 [1]): 43% | inhibition of growth at 100 µM (A549 [2]): 67% | IC50 (IMR-32 [3]): 70.7 µM | inhibition of growth at 100 µM (COLO 205 [4]): 32% | IC50 (A549 [5]): 66.5 µM | IC50 (PC-3 [6]): > 100 µM | inhibition of growth at 100 µM (IMR-32 [7]): 53% | IC50 (HEp-2 [8]): > 100 µM | inhibition of growth at 100 µM (OVCAR-5 (human) [9]): 54% | IC50 (COLO 205 [10]): > 100 µM | IC50 (OVCAR-5 (human) [11]): 93.7 µM | inhibition of growth at 100 µM (PC-3 [12]): 40%

O=c1c(C2N=C(c3ccccc3)SS2)coc2cc(Cl)c(F)cc12 (stereo unspecified)
inhibition of growth at 100 µM (HEp-2 [1]): 52% | inhibition of growth at 100 µM (A549 [2]): 57% | IC50 (IMR-32 [3]): 56.8 µM | inhibition of growth at 100 µM (COLO 205 [4]): 45% | IC50 (A549 [5]): 93.5 µM | IC50 (PC-3 [6]): 56.9 µM | inhibition of growth at 100 µM (IMR-32 [7]): 80% | IC50 (HEp-2 [8]): 97.6 µM | inhibition of growth at 100 µM (OVCAR-5 (human) [9]): 75% | IC50 (COLO 205 [10]): > 100 µM | IC50 (OVCAR-5 (human) [11]): 61.7 µM | inhibition of growth at 100 µM (PC-3 [12]): 76%

O=c1c(C2N=C(c3ccccc3)SS2)coc2cc(Cl)ccc12 (stereo unspecified)
inhibition of growth at 100 µM (HEp-2 [1]): 31% | inhibition of growth at 100 µM (A549 [2]): 76% | IC50 (IMR-32 [3]): 95.1 µM | inhibition of growth at 100 µM (COLO 205 [4]): 57% | IC50 (A549 [5]): 57.5 µM | IC50 (PC-3 [6]): 38.4 µM | inhibition of growth at 100 µM (IMR-32 [7]): 53% | IC50 (HEp-2 [8]): > 100 µM | inhibition of growth at 100 µM (OVCAR-5 (human) [9]): 91% | IC50 (COLO 205 [10]): 76.7 µM | IC50 (OVCAR-5 (human) [11]): 10.5 µM | inhibition of growth at 100 µM (PC-3 [12]): 81%

O=c1[nH]cc(F)c(=O)[nH]1 [FLUOROURACIL]
inhibition of growth at 20 µM (PC-3 [13]): 20% | inhibition of growth at 20 µM (OVCAR-3): 26% | IC50 (COLO 205 [10]): 21 µM | inhibition of growth at 20 µM (COLO 205 [14]): 12%

O=c1c(C(=S)Nc2ccccc2)coc2ccc(F)cc12
inhibition of growth at 100 µM (HEp-2 [1]): 32% | inhibition of growth at 100 µM (A549 [2]): 70% | IC50 (IMR-32 [3]): 89.8 µM | inhibition of growth at 100 µM (COLO 205 [4]): 26% | IC50 (A549 [5]): 71.9 µM | IC50 (PC-3 [6]): > 100 µM | inhibition of growth at 100 µM (IMR-32 [7]): 59% | IC50 (HEp-2 [8]): > 100 µM | inhibition of growth at 100 µM (OVCAR-5 (human) [9]): 49% | IC50 (COLO 205 [10]): > 100 µM | IC50 (OVCAR-5 (human) [11]): > 100 µM | inhibition of growth at 100 µM (PC-3 [12]): 45%

Reference: ChEMBL document CHEMBL1154727, “Cytotoxic activity of 3-(5-phenyl-3H-[1,2,4]dithiazol-3-yl)chromen-4-ones and 4-oxo-4H-chromene-3-carbothioic acid N-phenylamides” (Eur J Med Chem, 2010)
